From PubChem BioAssay
Sampled rows, rich in hits. Any-hit rate of the full collection: about 5.7%.
Calb FLC: C. albicans growth inhibition with fluconazole, primary screen, CaCi-2 strain, Alamar Blue fluorescence; AID 1979, 2009; growth inhibition, % (no concentration beside the values); C. albicans CaCi-2 (fluconazole-resistant clinical isolate) + fluconazole, 48 h; actives 0.57% (n = 300,000);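 active = growth inhibition above about 58% in most replicates, limit read from the data, passing the limit was not always enough; inconclusive = exactly half the replicates above a set limit; inactive = most replicates below a set limit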;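 also: all wells also contain fluconazole at 8 µg/ml as a sub-toxic cotreatment; 0% = median of DMSO wells and 100% = median of geldanamycin control wells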
T cruzi inh: inhibitors of intracellular T. cruzi growth, primary screen, luminescence, NIH3T3 host cells | T. cruzi beta-gal in NIH3T3, 90 h | inhibition, % (concentration not given with the values) | actives 1.4% (n = 300,000);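 active = mean inhibition across valid replicates above about 55%, limit read from the data; inconclusive = mean below that limit but half or more replicates reach it; inactive = mean below it, under half of replicates reach it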;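 also: signal also drops with host cell toxicity which is not excluded here; 0% = plate median of DMSO wells and 100% = zero luminescence signal; higher percent means less beta-gal luminescence so fewer parasites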
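System – NIH/3T3 host cells with β-galactosidase reporter T. cruzi · Doses – single 50 nL compound addition per well in DMSO · Reagent – 5000 T. cruzi trypomastigotes/well · Medium – Low-serum DMEM with 2% FBS · Timing – ≥90 h infection period, 3 h prior cell attachment · Evaluation – parasite load inhibition, % · Technique – GalScreen luminescence, 60 min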
Beta cell apopt: inhibitors of cytokine-induced beta cell apoptosis, primary screen, luminescence. INS-1E cytokine-induced death, ATP luminescence, 48 h; percent of positive-control rescue, neutral wells zero. actives 0.8% (n = 300,000). protection from apoptosis, % (test concentration not listed);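 active = Every replicate reaches about 75%, or at least half do and their mean reaches it too, limit read from the data; inconclusive = At least half of replicates reach the limit but their mean does not; inactive = Under half of replicates reach the limit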;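 also: 0% = cytokine-treated negative control wells and 100% = positive control rescue; higher means more ATP so stronger rescue from cytokine killing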
SKKanGAS inh: S. pyogenes SKKanGAS growth inhibitors in kanamycin, primary screen, streptokinase expression inhibitor project, SKKanGAS strain, BacTiter-Glo luminescence; 6 h; inhibition, % at 7.5 µM; actives 1.3% (n = 300,000);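 active = mean replicate score, as percent of positive control median, at least 50; inconclusive = mean below 50 but one replicate at or above 50; inactive = mean and every replicate below 50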;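 also: strain carries kanamycin resistance gene driven by streptokinase promoter and grows in 40 µg/ml kanamycin; loss of luminescence reflects streptokinase promoter inhibition or plain growth inhibition; 0% = median of DMSO wells and 100% = positive control at its reference dose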
CSC inhib: cancer stem cell viability inhibitors, primary screen, luminescence | cancer stem cell-like cells viability | inhibition, % at 7.5 µM | actives 1.1% (n = 300,000) | AID 2717, 2010; in the data active = inhibition above about 75%; inconclusive = no clear call, values can overlap the other calls; tested in HMLE shEcad cells
Mdm2-MdmX inh: inhibitors of human Mdm2-MdmX association, primary screen, cell-based, luminescence, split luciferase, SaOS-2, uHTS; Protein Mdm4 (Homo sapiens) + E3 ubiquitin-protein ligase Mdm2 (Homo sapiens), …; SaOS-2 split-luciferase Mdm2/MdmX complementation; inhibition, % at 8 µM; actives 3% (n = 330,000); AID 485346, 2010;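 active = inhibition of at least 50% at 8 µM in the primary screen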
Target sequence (O15151 whole entry, looked up): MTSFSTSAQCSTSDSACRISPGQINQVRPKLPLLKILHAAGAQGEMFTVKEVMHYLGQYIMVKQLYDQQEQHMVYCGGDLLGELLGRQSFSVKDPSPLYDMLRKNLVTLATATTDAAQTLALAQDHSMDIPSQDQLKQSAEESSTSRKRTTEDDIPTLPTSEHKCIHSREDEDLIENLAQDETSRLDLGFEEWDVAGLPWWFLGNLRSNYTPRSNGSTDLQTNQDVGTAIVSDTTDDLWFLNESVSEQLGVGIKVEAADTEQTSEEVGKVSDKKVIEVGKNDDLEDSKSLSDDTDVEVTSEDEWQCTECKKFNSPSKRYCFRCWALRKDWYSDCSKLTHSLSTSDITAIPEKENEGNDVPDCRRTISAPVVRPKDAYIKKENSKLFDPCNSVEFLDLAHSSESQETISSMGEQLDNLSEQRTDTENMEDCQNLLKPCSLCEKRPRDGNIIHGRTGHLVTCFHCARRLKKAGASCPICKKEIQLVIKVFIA
Target sequence (Q00987 whole entry, looked up): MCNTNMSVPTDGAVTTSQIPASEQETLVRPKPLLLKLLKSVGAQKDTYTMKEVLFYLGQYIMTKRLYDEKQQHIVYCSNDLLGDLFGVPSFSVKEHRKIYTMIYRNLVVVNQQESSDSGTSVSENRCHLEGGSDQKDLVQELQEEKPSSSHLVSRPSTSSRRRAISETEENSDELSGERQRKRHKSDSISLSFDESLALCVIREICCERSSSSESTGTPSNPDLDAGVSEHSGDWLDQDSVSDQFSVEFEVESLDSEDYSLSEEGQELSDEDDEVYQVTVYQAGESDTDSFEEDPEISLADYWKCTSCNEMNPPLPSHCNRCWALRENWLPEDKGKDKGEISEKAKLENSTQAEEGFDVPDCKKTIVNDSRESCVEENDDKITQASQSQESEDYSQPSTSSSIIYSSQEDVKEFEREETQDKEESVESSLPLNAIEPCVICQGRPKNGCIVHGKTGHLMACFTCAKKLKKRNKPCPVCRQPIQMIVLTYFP
Mdm2 MdmX conf: Mdm2-MdmX complex disruptors, retested hits, confirmation, luminescence, single concentration. AID 489028, 2010. inhibition, % at 8 µM. shares compounds with Mdm2-MdmX inh. actives 55% (n = 10,000). Mdm2-MdmX binding, luminescent assay; in the data active = inhibition above about 40%
FLuc counter: full-length luciferase signal inhibition, confirmation, counter-screen for Mdm2/MdmX interaction inhibitor project, cell-based, single concentration, SaOS-2; shares compounds with Mdm2-MdmX inh; SaOS-2 full-length luciferase counterscreen, luminescence; actives 77% (n = 6,200); AID 504607, 2011; inhibition, % at 8 µM;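 active = mean inhibition at 8 µM reaching about 37%, which flags the compound as non-specific, limit read from the data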;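 also: p53-null SaOS-2 cells with luciferase driven by a doxycycline-inducible promoter; compound on cells about two nights before reading with doxycycline added after day one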
The depositor's hits bear a star; u = inconclusive; x = not tested or not shown.

SMILES	Calb FLC	T cruzi inh	Beta cell apopt	SKKanGAS inh	CSC inhib	Mdm2-MdmX inh	Mdm2 MdmX conf	FLuc counter
COc1ccc(-c2ccc(F)cc2)cc1[C@H]1[C@H]2C=CC[C@@H](C)[C@@H]2C(=O)N1Cc1ccccc1	-7	41	-6	32	-6	61*	44*	50*
Cc1ccc(NC(=S)N(CCCN2CCCC2)Cc2cccn2Cc2ccc(Cl)cc2)cc1C	-4	39	27	1	70	58*	37	x
CCOc1ccc(-n2c(N)c(-c3nc4ccccc4n3C)c3nc4ccccc4nc32)cc1	2	-12	5	49	-6	63*	59*	66*
COC(=O)C1=C(C)N(Cc2ccccc2)C(=O)N[C@H]1c1cccc(C(F)(F)F)c1	14	-4	-6	5	23	11	x	x
C=C(C)C1Cc2c(C)nn(-c3nc(C)cc(C)n3)c2C1 (stereo not drawn)	1	-4	23	56*	-20	55*	9	x
COc1ccc(NC(=O)CC2SC(N3CCOCC3)=NC2=O)cc1OC (stereo not drawn)	x	x	-4	x	-17	-5	x	x
Cc1nc2ccc(C(=O)Nc3cccc([N+](=O)[O-])c3)cc2s1	-5	-32	6	-13	8	-8	x	x
COc1ccc(-c2cc(C(=O)N3CCN(c4cccc(C)c4C)CC3)c3ccccc3n2)cc1OC	-3	62*	0	29	15	75*	18	x
CCOc1ccc(C(=O)Nc2ccc(NC(=O)c3cccs3)cc2)cc1[N+](=O)[O-]	33	-19	-1	-7	-5	54*	9	x
C1N2CN3CN1CN(C2)C3	x	x	-1	x	2	3	x	x
Cc1ccc(C2CC(c3cccs3)=NN2C(=O)CSC2=NCCS2)cc1 (stereo not drawn)	-5	21	-9	21	3	55*	28	x
COc1cc(C(=O)OCC(=O)NC(=O)NCc2ccccc2)ccc1OC(F)F	x	x	-7	x	x	-6	x	x
O=Cc1ccc(O)c2ncccc12	94*	57*	x	33	x	56*	34	x
Cc1cc(C(=O)CN2C(=O)C3CC=CCC3C2=O)c(C)n1-c1ccccc1 (stereo not drawn)	-1	0	2	-11	-4	0	x	x
CC(=O)c1ccc(OCc2cc(C(=O)NC3CCCCC3)no2)cc1	-1	-3	-5	6	-13	-34	x	x
COc1cc2c(cc1OC)CN(c1nc(CN3CCOCC3)nc3sc4c(c13)CCCC4)CC2	10	1	2	22	45	46	x	x
O=C(CN1C(=O)c2ccccc2S1(=O)=O)Nc1ncc(Cl)cc1Cl	x	x	2	x	-8	84*	70*	64*
COc1ccc(Cn2c(-c3ccccc3C)nc3c(c(=O)c4ccccc4n3C)c2=O)cc1	-2	5	5	7	-16	10	x	x
CN(C)/C=C/C(=O)c1ccc(N2CCN(c3ncc(C(F)(F)F)cc3Cl)CC2)cc1	21	-5	0	16	26	92*	1	x
CC(=O)Nc1ccc(NC2=C(Cl)C(=O)c3ccccc3C2=O)cc1	37	u	x	28	x	100*	100*	52*
COCCNC(=O)C(=O)NNC(=O)c1ccccc1OC	-8	5	-7	-8	-14	-7	x	x
O=C(NC1CCCCC1)c1ccc(-c2cccc([N+](=O)[O-])c2)o1	2	16	3	-1	-6	-193	x	x
Cc1ccc(Nc2nnc(SCC(=O)Nc3ncc(S(=O)(=O)c4ccc([N+](=O)[O-])cc4)s3)s2)cc1	-2	8	1	30	x	62*	16	x
CC1CC(C)CN(C(=O)C(C)N(C)CC(=O)Nc2ccccc2Cl)C1 (stereo not drawn)	-15	x	0	x	x	27	x	x
O=C(Nc1ccc(OCC(F)(F)C(F)F)c(C(F)(F)F)c1)c1ccccc1	12	16	2	9	68	14	x	x
SMILES	Calb FLC	T cruzi inh	Beta cell apopt	SKKanGAS inh	CSC inhib	Mdm2-MdmX inh	Mdm2 MdmX conf	FLuc counter
O=C(NC(=S)/C(=C1\CCCCCN1)[N+](=O)[O-])c1ccccc1	x	x	1	x	0	85*	79*	142*
O=C(COC(=O)c1cc([N+](=O)[O-])ccc1N1CCOCC1)Nc1ccc(Cl)cn1	6	-33	38	29	86*	76*	58*	68*
Cc1ccc(C(=O)Nc2cccc(N3C(=O)C4CCC(C)CC4C3=O)c2)cc1 (stereo not drawn)	-18	22	2	1	-4	2	x	x
CCCCCOC(=O)c1[nH]c2c(c1C)C(=O)CC(c1ccco1)C2 (stereo not drawn)	0	17	-3	0	73	65*	52*	89*
Cc1nc(N2CCC(C)CC2)c2c(C)c(C(=O)Nc3ccc(C)c(F)c3)sc2n1	2	38	10	47	x	15	x	x
CC(Oc1ccc(F)cc1)C(=O)Nc1nc(-c2ccccn2)cs1 (stereo not drawn)	0	51	20	107*	36	77*	84*	36
C/C(=N\NC(=O)c1c[nH]c2ccccc12)c1ccco1	-15	-8	0	1	2	-16	x	x
NCCCn1c(C(=O)c2cc(Cl)c(N)c(Cl)c2)c2ccc([N+](=O)[O-])cc2[n+]1[O-]	61	24	87*	63*	51	66*	54*	63*
CN1CCN(c2ccc([N+](=O)[O-])cc2/C=N/NC(=O)c2cccc([N+](=O)[O-])c2)CC1	-4	25	1	-2	22	51*	-4	x
CN(CCC#N)C(=S)NC(=O)c1ccc(S(=O)(=O)N2CCOCC2)cc1	-12	-21	x	1	x	14	x	x
Cc1cccc(-c2nnn3c2nc(NCCc2ccc(S(N)(=O)=O)cc2)c2ccccc23)c1	2	19	4	7	-6	67*	50*	74*
Cc1c(Cl)sn(-c2ccc(Cl)cc2)c1=O	x	x	x	x	x	96*	99*	52*
